This is a sample that favours compounds with a hit; in the whole collection about 1.2% have one here.
thrombin 1536 – thrombin (human) inhibition; P00734; alpha-thrombin, Boc-VPR-AMC fluorogenic substrate cleavage; inhibition, % at 5 µM; 220,000 compounds, 0.26% hits;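 active = inhibition at or above 40%; inactive = inhibition below 40%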;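 also: 0% = enzyme with no compound and 100% = wells without enzyme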
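System: human alpha-thrombin protein; Compound dosing: one concentration per compound, 5 µM, with 0.2% DMSO; Timing: reaction at room temperature; Technique: AMC fluorescence, 355/460 nm; Controls: enzyme without compound as high, wells lacking enzyme as low.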
Furin inhibitor – blocks human furin protease activity; P09958; purified furin, fluorogenic substrate cleavage; inhibition, % at 20 µM or 30 µM; 220,000 compounds, 0.061% hits; in the data active = inhibition above about 25%
KLK5 inh – inhibitors of human kallikrein 5; recombinant hK5, fluorogenic AMC substrate cleavage; inhibition, % at 5 µM; 210,000 compounds, 0.59% hits;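 active = inhibition of 40% or more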;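 also: 0% = enzyme controls without compound and 100% = no-enzyme blanks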
FXIIa inh – blocks human coagulation factor XIIa protease activity; P00748; purified FXIIa, Boc-QGR-AMC fluorogenic substrate, 2 h; inhibition, % at 5 µM; 220,000 compounds, 0.3% hits; in the data active = inhibition above about 40%;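 also: 0% = enzyme with no compound and 100% = blank without enzyme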
Target sequence (P00748 20-372 limits assumed): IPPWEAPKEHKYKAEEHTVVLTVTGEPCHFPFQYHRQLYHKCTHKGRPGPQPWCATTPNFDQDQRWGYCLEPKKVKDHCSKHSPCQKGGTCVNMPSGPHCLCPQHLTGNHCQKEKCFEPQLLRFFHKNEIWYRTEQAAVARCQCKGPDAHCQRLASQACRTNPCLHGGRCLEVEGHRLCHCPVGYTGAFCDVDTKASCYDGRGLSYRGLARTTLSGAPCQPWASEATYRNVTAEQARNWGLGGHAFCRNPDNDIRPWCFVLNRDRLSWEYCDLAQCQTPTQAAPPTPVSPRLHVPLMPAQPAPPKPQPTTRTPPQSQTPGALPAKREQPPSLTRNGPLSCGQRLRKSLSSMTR
Target sequence (P00748 373-615 limits assumed): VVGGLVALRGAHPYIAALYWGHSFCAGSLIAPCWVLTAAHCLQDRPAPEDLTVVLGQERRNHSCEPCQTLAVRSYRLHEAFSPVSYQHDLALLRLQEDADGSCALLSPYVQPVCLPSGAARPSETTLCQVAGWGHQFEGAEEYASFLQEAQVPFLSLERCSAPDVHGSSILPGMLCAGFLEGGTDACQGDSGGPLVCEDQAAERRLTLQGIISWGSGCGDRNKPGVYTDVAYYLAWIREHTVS
FXIa inh – blocks human coagulation factor XIa protease activity; P03951; purified FXIa, Boc-Glu-Ala-Arg-AMC fluorogenic substrate; inhibition, % at 5 µM; 220,000 compounds, 0.14% hits;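 active = inhibition of at least 40%; inactive = inhibition below 40%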;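 also: fluorescence of freed AMC excited at 355 nm; 0% = enzyme without compound and 100% = no enzyme blank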
PERK inh – inhibitors of human PERK kinase. CHO PERK-DD fusion, SEAP luminescence translation reporter. 220,000 compounds, 0.17% hits. Q9NZJ5. inhibition, % at 5.6 µM;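 active = inhibition above the mean inhibition of all tested compounds plus 3 SD, set separately per screening campaign, cut at about 2.9% in these data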;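 also: PERK kinase domain activated by AP20187 dimerizer at 100 nM; 0% = DMSO with dimerizer and 100% = rapamycin at 8.4 µM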
Active calls of the source: *.

Screening CNC(=S)N/N=C(\C)c1ccccc1 returned thrombin 1536 -8, Furin inhibitor -17, KLK5 inh -7, FXIIa inh 0, FXIa inh -4 and PERK inh 1.
For CC1(C)CN(c2ccccc2)N(C(=O)c2ccc(F)cc2)C1=O the results were thrombin 1536 74*, Furin inhibitor -15, KLK5 inh 64*, FXIIa inh 25, FXIa inh 15 and PERK inh 0.
COc1cccc(N2C(=O)CC(NNc3nc4ccccc4s3)C2=O)c1 (stereo not given) was read as thrombin 1536 19, Furin inhibitor -4, KLK5 inh 40*, FXIIa inh 14, FXIa inh 18 and PERK inh -1.
For O=C(Nc1ccccc1)Nc1cccc(C(F)(F)F)c1 the results were Furin inhibitor -24, KLK5 inh 1, FXIIa inh 11, FXIa inh 4 and PERK inh 0.
`COc1ccccc1-c1nnc(NC(=O)C(C)SC2=NCCS2)s1` (stereo not given) gave thrombin 1536 15, Furin inhibitor -24, KLK5 inh 53*, FXIIa inh 6, FXIa inh 4 and PERK inh 1.
CN(C)c1ccc(CNC(=O)C2CCC(CNc3c(N4CCCCC4)c(=O)c3=O)CC2)cc1 (stereo not given) was read as thrombin 1536 -2, Furin inhibitor -2, KLK5 inh 1, FXIIa inh 2, FXIa inh 2 and PERK inh 0.
O=C1NC(c2ccncc2)C(C(=O)c2cccs2)C(O)(C(F)(F)F)N1 (stereo not given) was read as thrombin 1536 2, Furin inhibitor -17, KLK5 inh -1, FXIIa inh 18, FXIa inh -1 and PERK inh 3.0*.
For Cc1ccc(-c2[nH]nc3c2C(c2ccsc2)C(C#N)=C(N)O3)cc1 (stereo not given) the results were thrombin 1536 -5, Furin inhibitor -5, KLK5 inh -3, FXIIa inh -3, FXIa inh -6 and PERK inh 0.
For CCN(CC)CCCNCC(=O)Nc1ccc(OC)c(Cl)c1 the results were thrombin 1536 11, Furin inhibitor -8, KLK5 inh 42*, FXIIa inh 37, FXIa inh 40 and PERK inh 0.
Screening COc1ccc(-c2nc(SC)n(C(=O)c3ccco3)n2)cc1 returned thrombin 1536 80*, Furin inhibitor 4, KLK5 inh 29, FXIIa inh 24, FXIa inh 18 and PERK inh 1.
For Cc1ccc(S(=O)(=O)NNC(=O)c2ccc(O)cc2)cc1 the results were thrombin 1536 29, Furin inhibitor -7, KLK5 inh 53*, FXIIa inh 10, FXIa inh 3 and PERK inh 0.
`O=C(NC(=S)NC1CCSC1=O)c1ccccc1Cl` (stereo not given) gave thrombin 1536 4, Furin inhibitor -24, KLK5 inh 4, FXIIa inh 12, FXIa inh 0 and PERK inh 0.
Screening Cc1nc(SCC(=O)Nc2ccc(OCc3ccccc3)cc2)n[nH]1 returned thrombin 1536 0, Furin inhibitor -30, FXIIa inh 7, FXIa inh 0 and PERK inh 1.
`Cc1ccnc(NC(=O)CCC(=O)N(CC(=O)NC(C)(C)C)c2ccc3c(c2)OCCO3)c1` gave thrombin 1536 -10, Furin inhibitor -22, KLK5 inh -2, FXIIa inh 1, FXIa inh -6 and PERK inh 0.
For CC(C)Oc1ccc(CNC(=S)N/N=C/c2ccc([N+](=O)[O-])cc2)cc1 the results were thrombin 1536 -8, Furin inhibitor -10, KLK5 inh -12, FXIIa inh 53*, FXIa inh -4 and PERK inh 0.
Screening C[C@]12CCC(O)CC1CCC1C2CC[C@]2(C)C(c3cc(C(F)(F)F)n[nH]3)CCC12 (stereo not given in full) returned thrombin 1536 -1, Furin inhibitor -4, KLK5 inh 4, FXIIa inh 9, FXIa inh 2 and PERK inh 1.
`COCCCNC(CC(=O)Nc1ccccc1C(=O)OC)C(=O)O` (stereo not given) gave Furin inhibitor 28* and PERK inh 3.
`Cc1cc(C)c(O)c(-c2cc(C(=O)Nc3c(C)n(C)n(-c4ccccc4)c3=O)[nH]n2)c1` gave thrombin 1536 -5, Furin inhibitor -17, KLK5 inh -5, FXIIa inh 2, FXIa inh -4 and PERK inh -1.
For O=C(Nc1cccnc1Cl)c1noc2c1CCc1ccccc1-2 the results were thrombin 1536 -2, Furin inhibitor -5, KLK5 inh -10, FXIIa inh -3, FXIa inh -3 and PERK inh 1.
COC(=O)/C(=C/Nc1ccccc1)[N+](=O)[O-] was read as thrombin 1536 3, Furin inhibitor -25, KLK5 inh -2, FXIIa inh 46*, FXIa inh 27 and PERK inh 1.
For Cc1ccccc1NC(=O)Cn1nnc(-c2ccc(N3CCOCC3)cc2)n1 the results were thrombin 1536 -5, Furin inhibitor -22, KLK5 inh 1, FXIIa inh 2, FXIa inh -4 and PERK inh 1.
For Nc1cc(=O)[nH]c(=O)n1Cc1ccco1 the results were thrombin 1536 10, Furin inhibitor 26*, KLK5 inh 2, FXIIa inh 30, FXIa inh 33 and PERK inh 1.
`CS(=O)(=O)N1CCN(Cc2ccc([N+](=O)[O-])cc2)CC1` gave thrombin 1536 10, Furin inhibitor -8, KLK5 inh 51*, FXIIa inh 37, FXIa inh 33 and PERK inh 1.
For CCN1/C(=C2\SC(=S)N(Cc3ccccc3)C2=O)Sc2ccccc21 the results were thrombin 1536 -1, Furin inhibitor 0, KLK5 inh -3, FXIIa inh 7, FXIa inh 6 and PERK inh 1.
CC(NC(=O)CN(C1CCCCC1)S(C)(=O)=O)c1ccccc1 (stereo not given) was read as thrombin 1536 61*, Furin inhibitor -21, KLK5 inh 36, FXIIa inh 18, FXIa inh 18 and PERK inh 0.
Screening COc1cc(C2Nc3cccc4cccc(c34)N2)cc(OC)c1O returned thrombin 1536 1, Furin inhibitor -14, KLK5 inh 9, FXIIa inh 9, FXIa inh 1 and PERK inh 0.
`CCC(C)[C@H](NC(=O)N1CCCCC1)C(=O)OC` (stereo not given in full) gave thrombin 1536 -9, Furin inhibitor -14, KLK5 inh -2, FXIIa inh 2, FXIa inh -1 and PERK inh 2.
N#Cc1c[nH]n2c(=O)c3c(nc12)CCCC3 was read as thrombin 1536 1, Furin inhibitor -12, KLK5 inh 70*, FXIIa inh -1, FXIa inh -1 and PERK inh 1.
Nc1nncn1C(=O)CCc1ccccc1 was read as thrombin 1536 56*, Furin inhibitor 15, KLK5 inh -1, FXIIa inh 9, FXIa inh 0 and PERK inh 3.

Screens as filed in PubChem.
